Source: ChEMBL document CHEMBL3872222, “Synthesis of novel curcuminoids accommodating a central β-enaminone motif and their impact on cell growth and oxidative stress” (Eur J Med Chem, 2016)
pIC50: −log10 of the molar value. Values after ≈ are worked out from the molar mass of the structure shown.

Key:
[1] = test system: EA.hy 926; test: Effect on oxidative stress in human EAhy926 cells assessed as intracellular ROS level at 1 uM after overnight incubation by DCFH-DA staining based fluorescence assay relative to control; assay type: functional
Outline: (§1)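 Cells grown in DMEM+glutamax, 1% NEAA, 1% P/S, 10% FBS; seeded 20000/well, treated at confluency overnight in serum-free medium, DMSO under 0.1% final. Loaded with 20 μM DCFH-DA 30 min at 37 °C, 10% CO2; washed, phenol red-free medium 1 h, then serum-free medium; fluorescence ex 485/em 535 nm. Percent of untreated; two-tailed unequal-variance t-test, n≥6.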

[2] = Growth inhibition of human HT-29 cells measured after 72 hrs by SRB assay; assay type: functional, cell-based; conditions: HT-29, 72 h
Outline: (§2)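 20000 cells/well treated after 1 day at 1, 5, 10, 25 μM, serum-free, for 3 days. Fixed with 50% TCA 1 h at 4 °C, stained 30 min with 0.4% sulforhodamine B in 1% acetic acid, rinsed with 1% acetic acid, dye dissolved in 10 mM Tris, absorbance 490 nm; triplicate; IC50 derived.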

[3] = Antioxidant activity assessed as trolox equivalent of ferric ion reducing activity using Fe3+-TPTZ by measuring Fe2+-TPTZ formation after 4 mins by UV-vis spectrophotometry based FRAP assay; assay type: functional
Outline: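 FRAP reagent: 300 mM acetate buffer, 10 mM TPTZ in ethanol and 20 mM FeCl3 (in dilute HCl) combined 10:1:1, TPTZ and iron freshly made. Sample mixed 1:9 with reagent; absorbance 593 nm after 4 min. Expressed as trolox equivalents per μM from slope of linear plot versus analog concentration.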

[4] = Growth inhibition of differentiated human Caco2 cells assessed as mitochondrial activity measured after 72 hrs by MTT assay; assay type: cell-based; conditions: Caco-2, 72 h
Outline: (§3)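 Seeded 20000 cells/well in DMEM+glutamax, NEAA, P/S, FBS; after 1 day treated 1, 5, 10, 25 μM in serum-free medium (DMSO under 0.1%) for 3 days. MTT (5 mg/ml in PBS) 2 h at 37 °C, 10% CO2 in dark; formazan dissolved in DMSO, absorbance 570 nm; triplicate; IC50 derived.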

[5] = test system: HT-29; test: Effect on oxidative stress in human HT-29 cells assessed as intracellular ROS level at 1 uM after overnight incubation by DCFH-DA staining based fluorescence assay relative to control; assay type: functional; outline: as §1
[6] = Growth inhibition of human HT-29 cells assessed as mitochondrial activity measured after 72 hrs by MTT assay; assay type: functional, cell-based; conditions: HT-29, 72 h; outline: as §3
[7] = Growth inhibition of human EAhy926 cells measured after 72 hrs by SRB assay; assay type: cell-based; conditions: EA.hy 926, 72 h; outline: as §2
[8] = Growth inhibition of differentiated human Caco2 cells measured after 72 hrs by SRB assay; assay type: cell-based; conditions: Caco-2, 72 h; outline: as §2
[9] = test system: HT-29; test: Effect on oxidative stress in human HT-29 cells assessed as intracellular ROS level at 10 uM after overnight incubation by DCFH-DA staining based fluorescence assay relative to control; assay type: functional; outline: as §1
[10] = Growth inhibition of undifferentiated human Caco2 cells measured after 72 hrs by SRB assay; assay type: functional, cell-based; conditions: Caco-2, 72 h; outline: as §2
[11] = Antioxidant activity assessed as inhibition of DPPH radical activity at 1 uM measured after 30 mins under dark conditions by spectrophotometric analysis relative to control; assay type: functional
[12] = test system: Caco-2; test: Effect on oxidative stress in undifferentiated human Caco2 cells assessed as intracellular ROS level at 10 uM after overnight incubation by DCFH-DA staining based fluorescence assay relative to control; assay type: functional; outline: as §1
[13] = Growth inhibition of CHOK1 cells assessed as mitochondrial activity measured after 72 hrs by MTT assay; assay type: functional, cell-based; conditions: Cricetulus griseus, CHO-K1, 72 h; outline: as §3
[14] = test system: CHO; test: Effect on oxidative stress in CHO cells assessed as intracellular ROS level at 1 uM after overnight incubation by DCFH-DA staining based fluorescence assay relative to control; assay type: functional, Cricetulus griseus; outline: as §1
[15] = test system: Caco-2; test: Effect on oxidative stress in undifferentiated human Caco2 cells assessed as intracellular ROS level at 1 uM after overnight incubation by DCFH-DA staining based fluorescence assay relative to control; assay type: functional; outline: as §1
[16] = test system: CHO; test: Effect on oxidative stress in CHO cells assessed as intracellular ROS level at 10 uM after overnight incubation by DCFH-DA staining based fluorescence assay relative to control; assay type: functional, Cricetulus griseus; outline: as §1
[17] = Growth inhibition of undifferentiated human Caco2 cells assessed as mitochondrial activity measured after 72 hrs by MTT assay; assay type: functional, cell-based; conditions: Caco-2, 72 h; outline: as §3
[18] = Solubility of the compound in serum-free DMEM assessed as compound concentration required for crystal formation measured after 1 day by microscopic analysis; assay type: physicochemical; conditions: 24 h
Outline: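 Compound at 0, 0.5, 1, 5, 10, 25 and 50 μM in serum-free DMEM incubated 1 day at 37 °C, 10% CO2, then examined for crystal formation.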

[19] = Growth inhibition of human EAhy926 cells assessed as mitochondrial activity measured after 72 hrs by MTT assay; assay type: cell-based; conditions: EA.hy 926, 72 h; outline: as §3
[20] = test system: EA.hy 926; test: Effect on oxidative stress in human EAhy926 cells assessed as intracellular ROS level at 10 uM after overnight incubation by DCFH-DA staining based fluorescence assay relative to control; assay type: functional; outline: as §1
[21] = Growth inhibition of CHOK1 cells measured after 72 hrs by SRB assay; assay type: functional, cell-based; conditions: Cricetulus griseus, CHO-K1, 72 h; outline: as §2

solubility [18] [µM] | Structure (SMILES) | Activity [1] [%] | pIC50 [2] | Activity [3] [µMequiv/µM] | pIC50 [4] | Activity [5] [%] | pIC50 [6] | pIC50 [7] | pIC50 [8] | Activity [9] [%] | pIC50 [10] | inhibition [11] [%] | Activity [12] [%] | pIC50 [13] | Activity [14] [%] | Activity [15] [%] | Activity [16] [%] | pIC50 [17] | pIC50 [19] | Activity [20] [%] | further results
50 (≈ 20.5 µg/mL) | CCCNC(=C\C(=O)/C=C/c1ccc(O)c(OC)c1)/C=C/c1ccc(O)c(OC)c1 | 78 | < 4.60 | 0.87 | < 4.60 | 88 | 4.64 | < 4.60 | < 4.60 | 92 | 4.66 | 0.1 | 88 | < 4.60 | 116 | 97 | 118 | < 4.60 | < 4.60 | 141 | pIC50 [21]: < 4.60
5 (≈ 1.95 µg/mL) | O=C(/C=C(/C=C/c1ccc(O)cc1)NC1CCCCC1)/C=C/c1ccc(O)cc1 | 129 | 5.23 | 0.56 | < 4.60 | 77 | 5.40 | 5.38 | < 4.60 | 80 | 5.16 | 0.03 | 82 | 5.04 | 111 | 97 | 150 | 5.11 | 5.48 | 299 | pIC50 [21]: 4.94
5 (≈ 2.12 µg/mL) | CCCCNC(=C\C(=O)/C=C/c1ccc(O)c(OC)c1)/C=C/c1ccc(O)c(OC)c1 | 110 | 4.67 | 1.29 | < 4.60 | 99 | 4.71 | < 4.60 | < 4.60 | 98 | 4.62 | 0.08 | 83 | 5.15 | 129 | 91 | 110 | < 4.60 | < 4.60 | 439 | pIC50 [21]: 4.69
25 (≈ 7.71 µg/mL) | O=C(/C=C/c1ccc(O)cc1)CC(=O)/C=C/c1ccc(O)cc1 [BISDEMETHOXYCURCUMIN] | 92 | < 4.60 | 0.28 | < 4.60 | 75 | < 4.60 | < 4.60 | < 4.60 | 69 | < 4.60 | 0.02 | 83 | < 4.60 | 101 | 98 | 105 | < 4.60 | < 4.60 | 103 | pIC50 [21]: < 4.60
0.5 (≈ 0.226 µg/mL) | COc1cc(/C=C/C(=O)CC(=O)/C=C/c2ccc(OC(C)=O)c(OC)c2)ccc1OC(C)=O | 114 | < 4.60 | 0.03 | < 4.60 | 79 | < 4.60 | < 4.60 | < 4.60 | 76 | < 4.60 | 0 | 90 | < 4.60 | 128 | 93 | 112 | < 4.60 | < 4.60 | 189 | pIC50 [21]: < 4.60
25 (≈ 11.2 µg/mL) | CC(=O)Oc1ccc(/C=C/C(=O)/C=C(/C=C/c2ccc(OC(C)=O)cc2)NCC(C)C)cc1 | 60 | 4.65 | 0.01 | < 4.60 | 92 | 4.86 | < 4.60 | < 4.60 | 99 | < 4.60 | 0 | 85 | < 4.60 | 152 | 102 | 142 | < 4.60 | < 4.60 | 53 | pIC50 [21]: < 4.60

The remaining lines, values behind:

Structure (SMILES) | solubility [18] [µM] | Activity [1] [%] | pIC50 [2] | Activity [3] [µMequiv/µM] | pIC50 [4] | Activity [5] [%] | pIC50 [6] | pIC50 [7] | pIC50 [8] | Activity [9] [%] | pIC50 [10] | inhibition [11] [%] | Activity [12] [%] | pIC50 [13] | Activity [14] [%] | Activity [15] [%] | Activity [16] [%] | pIC50 [17] | pIC50 [19] | Activity [20] [%] | further results
C=CCNC(=C\C(=O)/C=C/c1ccc(O)c(OC)c1)/C=C/c1ccc(O)c(OC)c1 | 25 (≈ 10.2 µg/mL) | 124 | 4.61 | 1.14 | < 4.60 | 99 | < 4.60 | < 4.60 | < 4.60 | 84 | < 4.60 | 0.1 | 76 | 5.13 | 115 | 89 | 104 | < 4.60 | < 4.60 | 267 | pIC50 [21]: < 4.60
COc1cc(/C=C/C(=O)/C=C(/C=C/c2ccc(O)c(OC)c2)NCC(C)C)ccc1O | 25 (≈ 10.6 µg/mL) | 83 | 4.62 | 0.89 | < 4.60 | 91 | 4.61 | < 4.60 | < 4.60 | 92 | < 4.60 | 0.09 | 74 | < 4.60 | 104 | 91 | 118 | < 4.60 | < 4.60 | 100 | pIC50 [21]: < 4.60
COc1cc(/C=C/C(=O)/C=C(/C=C/c2ccc(OC(C)=O)c(OC)c2)NCC(C)C)ccc1OC(C)=O | 5 (≈ 2.54 µg/mL) | 104 | < 4.60 | 0.04 | < 4.60 | 95 | < 4.60 | < 4.60 | < 4.60 | 96 | < 4.60 | 0 | 77 | < 4.60 | 111 | 96 | 111 | < 4.60 | < 4.60 | 240 | pIC50 [21]: < 4.60
COc1cc(/C=C/C(=O)/C=C(/C=C/c2ccc(OC(C)=O)c(OC)c2)NC2CCCCC2)ccc1OC(C)=O | 5 (≈ 2.67 µg/mL) | 101 | < 4.60 | 0.04 | < 4.60 | 96 | < 4.60 | < 4.60 | < 4.60 | 94 | 5.36 | 0.01 | 62 | 5.00 | 89 | 89 | 122 | 5.01 | < 4.60 | 113 | pIC50 [21]: < 4.60
CCC(C)NC(=C\C(=O)/C=C/c1ccc(OC(C)=O)c(OC)c1)/C=C/c1ccc(OC(C)=O)c(OC)c1 (stereo unspecified) | 5 (≈ 2.54 µg/mL) | 68 | < 4.60 | 0 | < 4.60 | 92 | < 4.60 | < 4.60 | < 4.60 | 89 | 4.62 | 0 | 86 | < 4.60 | 88 | 95 | 92 | < 4.60 | < 4.60 | 105 | pIC50 [21]: < 4.60
